Source: ChEMBL document CHEMBL4689842, “EUbOPEN Chemogenomics Library wave 1” (2021)

System: HEK-293T
Experiment: Multiplex assay against HEK293T;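 for Population Tubulin-Different-Phenotype (%): share of the cells with healthy nuclei that show this phenotype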
Format: toxicity, cell-based
Settings: human
Summary of the method: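 Live cells were stained at seeding with Hoechst33342, BioTracker Green Microtubule Cytoskeleton Dye, MitoTracker Red and Annexin V Alexa Fluor 680. Following compound addition, they were imaged on a CQ1 microscope at 37°C and 5% CO2 and gated by CellPathfinder machine learning into Hoechst high-intensity objects or normal cells, with normal cells split into healthy, pyknosed or fragmented nuclei and pyknosed cells into mitotic or apoptotic. Tubulin, mitochondrial-mass and membrane-permeability phenotypes are per cents of healthy-nucleus cells.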

[1] = 12 h, 1 µM, compound concentration 1 uM, replicate 1
[2] = 12 h, 1 µM, compound concentration 1 uM, replicate 2
[3] = 12 h, 10 µM, compound concentration 10 uM, replicate 1
[4] = 12 h, 10 µM, compound concentration 10 uM, replicate 2
[5] = 24 h, 1 µM, compound concentration 1 uM, replicate 1
[6] = 24 h, 1 µM, compound concentration 1 uM, replicate 2
[7] = 24 h, 10 µM, compound concentration 10 uM, replicate 1
[8] = 24 h, 10 µM, compound concentration 10 uM, replicate 2

CC[C@@H]1C(=O)N(C)c2cnc(Nc3ccc(C(=O)NC4CCN(C)CC4)cc3OC)nc2N1C1CCCC1 [BI-2536]
Population Apoptotic (%) [1]: 15% | Population Fragmented Nuclei (%) [1]: 15% | Population Healthy Nuclei (%) [1]: 61% | Population Hoechst High Intensity Objects (%) [1]: 12% | Population Membrane Permeable-Phenotype (%) [1]: 12% | Population Mitochondria Different-Phenotype (%) [1]: 10% | Population Mitotic Cells (%) [1]: 84% | Population Normal (%) [1]: 87% | Population Pyknosed Nuclei (%) [1]: 22% | Population Tubulin-Different-Phenotype (%) [1]: 14% | Total Cell Count [1]: 578 | Population Apoptotic (%) [2]: 12% | Population Fragmented Nuclei (%) [2]: 3% | Population Healthy Nuclei (%) [2]: 82% | Population Hoechst High Intensity Objects (%) [2]: 2% | Population Membrane Permeable-Phenotype (%) [2]: 7% | Population Mitochondria Different-Phenotype (%) [2]: 28% | Population Mitotic Cells (%) [2]: 87% | Population Normal (%) [2]: 97% | Population Pyknosed Nuclei (%) [2]: 13% | Population Tubulin-Different-Phenotype (%) [2]: 41% | Total Cell Count [2]: 1166 | Population Apoptotic (%) [3]: 32% | Population Fragmented Nuclei (%) [3]: 17% | Population Healthy Nuclei (%) [3]: 59% | Population Hoechst High Intensity Objects (%) [3]: 11% | Population Membrane Permeable-Phenotype (%) [3]: 17% | Population Mitochondria Different-Phenotype (%) [3]: 40% | Population Mitotic Cells (%) [3]: 67% | Population Normal (%) [3]: 88% | Population Pyknosed Nuclei (%) [3]: 23% | Population Tubulin-Different-Phenotype (%) [3]: 90% | Total Cell Count [3]: 497 | Population Apoptotic (%) [4]: 12% | Population Fragmented Nuclei (%) [4]: 4% | Population Healthy Nuclei (%) [4]: 81% | Population Hoechst High Intensity Objects (%) [4]: 3% | Population Membrane Permeable-Phenotype (%) [4]: 24% | Population Mitochondria Different-Phenotype (%) [4]: 43% | Population Mitotic Cells (%) [4]: 87% | Population Normal (%) [4]: 96% | Population Pyknosed Nuclei (%) [4]: 13% | Population Tubulin-Different-Phenotype (%) [4]: 98% | Total Cell Count [4]: 911 | Population Apoptotic (%) [5]: 14% | Population Fragmented Nuclei (%) [5]: 14% | Population Healthy Nuclei (%) [5]: 62% | Population Hoechst High Intensity Objects (%) [5]: 12% | Population Membrane Permeable-Phenotype (%) [5]: 5% | Population Mitochondria Different-Phenotype (%) [5]: 12% | Population Mitotic Cells (%) [5]: 85% | Population Normal (%) [5]: 87% | Population Pyknosed Nuclei (%) [5]: 23% | Population Tubulin-Different-Phenotype (%) [5]: 19% | Total Cell Count [5]: 553 | Population Apoptotic (%) [6]: 6% | Population Fragmented Nuclei (%) [6]: 2% | Population Healthy Nuclei (%) [6]: 66% | Population Hoechst High Intensity Objects (%) [6]: 4% | Population Membrane Permeable-Phenotype (%) [6]: 2% | Population Mitochondria Different-Phenotype (%) [6]: 22% | Population Mitotic Cells (%) [6]: 93% | Population Normal (%) [6]: 95% | Population Pyknosed Nuclei (%) [6]: 31% | Population Tubulin-Different-Phenotype (%) [6]: 48% | Total Cell Count [6]: 1114 | Population Apoptotic (%) [7]: 39% | Population Fragmented Nuclei (%) [7]: 17% | Population Healthy Nuclei (%) [7]: 57% | Population Hoechst High Intensity Objects (%) [7]: 12% | Population Membrane Permeable-Phenotype (%) [7]: 7% | Population Mitochondria Different-Phenotype (%) [7]: 80% | Population Mitotic Cells (%) [7]: 60% | Population Normal (%) [7]: 87% | Population Pyknosed Nuclei (%) [7]: 25% | Population Tubulin-Different-Phenotype (%) [7]: 93% | Total Cell Count [7]: 510 | Population Apoptotic (%) [8]: 11% | Population Fragmented Nuclei (%) [8]: 11% | Population Healthy Nuclei (%) [8]: 62% | Population Hoechst High Intensity Objects (%) [8]: 3% | Population Membrane Permeable-Phenotype (%) [8]: 8% | Population Mitochondria Different-Phenotype (%) [8]: 59% | Population Mitotic Cells (%) [8]: 88% | Population Normal (%) [8]: 96% | Population Pyknosed Nuclei (%) [8]: 26% | Population Tubulin-Different-Phenotype (%) [8]: 97% | Total Cell Count [8]: 1005
